Results: ChEMBL document CHEMBL1914324, “Discovery of novel spirocyclic inhibitors of fatty acid amide hydrolase (FAAH). Part 2. Discovery of 7-azaspiro[3.5]nonane urea PF-04862853, an orally efficacious inhibitor of fatty acid amide hydrolase (FAAH) for pain” (Bioorg Med Chem Lett, 2011)
The source made the active and inactive calls. The rule behind the calls is not given here.

What was measured:
[1] = target: T1, Fatty-acid amide hydrolase 1 (Homo sapiens) (UniProt O00519); experiment: Ratio of Kinact to Ki for human FAAH activity
T1 sequence (whole entry): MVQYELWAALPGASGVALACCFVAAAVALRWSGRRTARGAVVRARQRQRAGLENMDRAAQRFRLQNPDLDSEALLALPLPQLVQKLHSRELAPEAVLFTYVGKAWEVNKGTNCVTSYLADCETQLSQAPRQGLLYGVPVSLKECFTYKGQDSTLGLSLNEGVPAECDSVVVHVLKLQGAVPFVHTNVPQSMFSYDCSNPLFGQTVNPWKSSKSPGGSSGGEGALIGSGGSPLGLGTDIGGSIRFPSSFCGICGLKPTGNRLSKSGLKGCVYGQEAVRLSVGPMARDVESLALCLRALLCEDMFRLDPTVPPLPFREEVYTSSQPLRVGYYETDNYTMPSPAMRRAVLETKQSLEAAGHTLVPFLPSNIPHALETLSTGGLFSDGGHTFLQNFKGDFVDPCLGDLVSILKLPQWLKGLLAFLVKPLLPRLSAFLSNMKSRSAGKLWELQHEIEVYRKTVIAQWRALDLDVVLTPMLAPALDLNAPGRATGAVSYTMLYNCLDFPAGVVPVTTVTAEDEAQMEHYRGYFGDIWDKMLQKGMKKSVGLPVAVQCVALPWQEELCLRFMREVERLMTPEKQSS
Method in brief: (§1)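 kinact/Ki determined against human and rat FAAH. Each value is the average of at least two independent determinations.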

[2] = target: T2, Fatty-acid amide hydrolase 1 (Rattus norvegicus) (UniProt P97612); experiment: Ratio of Kinact to Ki for rat FAAH activity; method in brief: as §1
T2 sequence (whole entry): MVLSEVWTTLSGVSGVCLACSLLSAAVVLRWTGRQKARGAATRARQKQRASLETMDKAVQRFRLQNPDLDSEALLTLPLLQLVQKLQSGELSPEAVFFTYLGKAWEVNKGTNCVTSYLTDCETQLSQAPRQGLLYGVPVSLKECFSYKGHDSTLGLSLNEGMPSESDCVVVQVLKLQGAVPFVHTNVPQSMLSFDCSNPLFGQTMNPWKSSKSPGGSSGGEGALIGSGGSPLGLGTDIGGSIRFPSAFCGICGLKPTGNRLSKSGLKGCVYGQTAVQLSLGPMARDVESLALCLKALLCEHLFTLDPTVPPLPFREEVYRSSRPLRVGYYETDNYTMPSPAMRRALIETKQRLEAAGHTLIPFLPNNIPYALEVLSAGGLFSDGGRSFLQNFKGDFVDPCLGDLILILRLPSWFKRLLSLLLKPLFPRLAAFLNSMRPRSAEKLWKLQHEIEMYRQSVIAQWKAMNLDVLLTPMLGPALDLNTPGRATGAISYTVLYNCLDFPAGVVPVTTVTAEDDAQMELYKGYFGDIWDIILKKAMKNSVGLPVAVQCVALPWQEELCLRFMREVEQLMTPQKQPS

Rattus norvegicus = experiment: Inhibition of FAAH in rat CFA model at 3 mg/kg, po after 3 hrs; format: functional; details: for minimal effective dose: read-out: MED
[3] = target: T1, Fatty-acid amide hydrolase 1 (Homo sapiens); experiment: Inhibition of FAAH in human brain membrane using rhodamine-tagged fluorophosphonate probe at 100 uM by competitive activity-based protein profiling method; format: cell membranes
Method in brief: (§2)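 Competitive activity-based protein profiling against >200 human serine hydrolases, FAAH included. Compound tested at 100 µM in human brain membrane and soluble liver proteomes. Residual hydrolase activity labelled with a rhodamine-tagged fluorophosphonate probe.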

[4] = target: T1, Fatty-acid amide hydrolase 1 (Homo sapiens); experiment: Inhibition of FAAH in human liver proteomes using rhodamine-tagged fluorophosphonate probe at 100 uM by competitive activity-based protein profiling method; method in brief: as §2
[5] = target: Voltage-gated inwardly rectifying potassium channel KCNH2 (Homo sapiens, UniProt Q12809); experiment: Displacement of dofetilide from ERG
[6] = Inhibition of cytochrome P450; format: ADME

Chain of Voltage-gated inwardly rectifying potassium channel KCNH2 (Q12809 whole entry): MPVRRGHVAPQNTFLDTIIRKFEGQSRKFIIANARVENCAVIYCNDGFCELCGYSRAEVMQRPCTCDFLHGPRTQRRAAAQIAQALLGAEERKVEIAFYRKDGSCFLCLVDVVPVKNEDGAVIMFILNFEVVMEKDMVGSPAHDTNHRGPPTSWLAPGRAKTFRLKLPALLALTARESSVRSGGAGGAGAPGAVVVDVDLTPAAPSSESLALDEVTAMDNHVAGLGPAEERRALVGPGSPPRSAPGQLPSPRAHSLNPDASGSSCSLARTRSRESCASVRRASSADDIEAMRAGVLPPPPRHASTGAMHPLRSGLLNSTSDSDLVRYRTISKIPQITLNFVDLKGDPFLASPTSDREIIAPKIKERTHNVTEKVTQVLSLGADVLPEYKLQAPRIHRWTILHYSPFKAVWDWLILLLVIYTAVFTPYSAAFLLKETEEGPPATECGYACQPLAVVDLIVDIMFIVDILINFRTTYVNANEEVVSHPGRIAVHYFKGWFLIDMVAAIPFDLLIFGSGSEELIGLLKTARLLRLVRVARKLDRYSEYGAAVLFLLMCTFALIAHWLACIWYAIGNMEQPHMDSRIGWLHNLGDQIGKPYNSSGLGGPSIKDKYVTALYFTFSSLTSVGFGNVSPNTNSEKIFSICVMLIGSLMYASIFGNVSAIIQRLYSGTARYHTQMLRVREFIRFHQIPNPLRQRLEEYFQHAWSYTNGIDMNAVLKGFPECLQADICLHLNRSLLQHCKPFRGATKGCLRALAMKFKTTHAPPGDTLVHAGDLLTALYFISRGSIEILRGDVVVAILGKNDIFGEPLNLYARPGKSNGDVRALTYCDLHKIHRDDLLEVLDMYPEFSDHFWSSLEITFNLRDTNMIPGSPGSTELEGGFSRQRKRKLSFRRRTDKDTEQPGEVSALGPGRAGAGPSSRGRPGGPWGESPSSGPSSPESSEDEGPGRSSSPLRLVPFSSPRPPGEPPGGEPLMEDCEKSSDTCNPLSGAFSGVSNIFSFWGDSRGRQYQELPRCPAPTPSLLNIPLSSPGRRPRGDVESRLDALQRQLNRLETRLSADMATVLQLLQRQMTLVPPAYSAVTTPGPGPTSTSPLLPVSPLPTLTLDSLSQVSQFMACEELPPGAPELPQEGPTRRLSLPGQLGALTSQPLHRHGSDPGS

Row | Ratio [1] [M⁻¹ s⁻¹] | Ratio [2] [M⁻¹ s⁻¹] | SMILES | also measured
1 | 7110 | 4560 | Cn1nnnc1NC(=O)N1CCC2(CC1)CC(c1cccc(OC(F)(F)F)c1)CO2 (configuration not stated) | activity call (active/not active) (Rattus norvegicus): Active; minimal effective dose (Rattus norvegicus): 0.1 mg/kg; inhibition [3]: Active; inhibition [4]: Active; inhibition (INH) [5]: Not Active; inhibition (INH) [6]: Not Active
2 | 461 | 315 | Cc1noc(NC(=O)N2CCC3(CC2)CC(c2ccccc2)CO3)c1C (racemic) | 
3 | 12400 | 5750 | Cn1nnnc1NC(=O)N1CCC2(CC1)CC(c1cccc(C(F)(F)F)c1)C2 | activity call (active/not active) (Rattus norvegicus): Active; minimal effective dose (Rattus norvegicus): 1 mg/kg; inhibition [3]: Active; inhibition [4]: Active; inhibition (INH) [5]: Not Active; inhibition (INH) [6]: Not Active
4 | 245 | 348 | Cc1noc(NC(=O)N2CCC3(CC2)CC(c2ccc(C(F)(F)F)cc2)C3)c1C | 
5 | 3940 | 3560 | Cc1noc(NC(=O)N2CCC3(CC2)CC(c2cccc(Cl)c2)C3)c1C | activity call (active/not active) (Rattus norvegicus): Active; minimal effective dose (Rattus norvegicus): 1 mg/kg; inhibition [3]: Active; inhibition [4]: Active; inhibition (INH) [5]: Not Active; inhibition (INH) [6]: Not Active
6 | 2390 | 1560 | Cc1noc(NC(=O)N2CCC3(CC2)CC(c2cccc(Cl)c2)CO3)c1C (stereo in doubt; form 1) | 
7 | 353 | 229 | Cc1noc(NC(=O)N2CCC3(CC2)CC(c2ccc(OC(F)(F)F)cc2)C3)c1C | 
8 | 1330 | 2680 | Cc1noc(NC(=O)N2CCC3(CC2)CC(c2cccc(C(F)(F)F)c2)CO3)c1C (racemic) | 
9 | 2190 | 741 | COc1cccc(C2CC3(CCN(C(=O)Nc4onc(C)c4C)CC3)C2)c1 | 
10 | 113 |  | Cc1cc(NC(=O)N2CCC3(CC2)CC(c2cccc(OC(F)(F)F)c2)C3)on1 | 
11 | 1140 |  | Cc1noc(NC(=O)N2CCC3(CC2)CC(c2ccccc2C(F)(F)F)C3)c1C | 
12 | 243 | 999 | Cc1noc(NC(=O)N2CCC3(CC2)CC(c2cccc(C#N)c2)CO3)c1C (racemic) | 
13 | 1580 | 3950 | Cc1noc(NC(=O)N2CCC3(CC2)CC(c2ccc(F)c(Cl)c2)CO3)c1C (racemic) | 
14 | 1650 | 1660 | CCc1noc(NC(=O)N2CCC3(CC2)CC(c2cccc(OC(F)(F)F)c2)C3)c1C | 
15 | 16300 | 5940 | Cn1nnnc1NC(=O)N1CCC2(CC1)CC(c1ccc(F)c(Cl)c1)C2 | 
16 | 165 | 152 | Cn1nnc(NC(=O)N2CCC3(CC2)CC(c2cccc(OC(F)(F)F)c2)C3)n1 | 
17 | 2640 | 265 | COc1ccccc1C1CC2(CCN(C(=O)Nc3onc(C)c3C)CC2)C1 | 
18 | 2590 | 3830 | Cc1noc(NC(=O)N2CCC3(CC2)CC(c2cccc(Cl)c2)CO3)c1C (stereo in doubt; form 2) | 
19 | 2830 | 3860 | Cc1noc(NC(=O)N2CCC3(CC2)CC(c2cccc(OC(F)(F)F)c2)C3)c1C | activity call (active/not active) (Rattus norvegicus): Active; minimal effective dose (Rattus norvegicus): 1 mg/kg; inhibition [3]: Active; inhibition [4]: Active; inhibition (INH) [5]: Not Active; inhibition (INH) [6]: Not Active
20 |  |  | Cn1nnnc1NC(=O)N1CCC2(CC1)CC(c1cccc(C(F)(F)F)c1)CO2 (stereo in doubt; form 1) [listing 1 of 2 here] | minimal effective dose (Rattus norvegicus): 1 mg/kg; inhibition (INH) [5]: Not Active; inhibition (INH) [6]: Not Active
21 | 2080 | 679 | Cc1noc(NC(=O)N2CCC3(CC2)CC(c2ccccc2)C3)c1C | 
22 | 5600 | 1970 | Cn1nnnc1NC(=O)N1CCC2(CC1)CC(c1cccc(Cl)c1)CO2 (configuration not stated) | 

Row | Ratio [1] [M⁻¹ s⁻¹] | Ratio [2] [M⁻¹ s⁻¹] | SMILES | also measured
23 | 6940 | 3420 | CCn1nnnc1NC(=O)N1CCC2(CC1)CC(c1cccc(OC(F)(F)F)c1)C2 | 
24 | < 10 |  | Cn1ncnc1NC(=O)N1CCC2(CC1)CC(c1cccc(OC(F)(F)F)c1)C2 | 
25 | 13200 | 4570 | Cn1nnnc1NC(=O)N1CCC2(CC1)CC(c1cccc(OC(F)(F)F)c1)C2 | activity call (active/not active) (Rattus norvegicus): Active; minimal effective dose (Rattus norvegicus): 0.1 mg/kg; inhibition [3]: Active; inhibition [4]: Active; inhibition (INH) [5]: Not Active; inhibition (INH) [6]: Not Active
26 | 2030 | 2070 | Cc1noc(NC(=O)N2CCC3(CC2)CC(c2ccc(Cl)cc2)C3)c1C | 
27 | 3760 | 2110 | Cn1nnnc1NC(=O)N1CCC2(CC1)CC(c1cccc(C(F)(F)F)c1)CO2 (stereo in doubt; form 2) | 
28 | 5670 | 1340 | CCc1cccc(C2CC3(CCN(C(=O)Nc4onc(C)c4C)CC3)C2)c1 | activity call (active/not active) (Rattus norvegicus): inactive; inhibition [3]: Active; inhibition [4]: Active; inhibition (INH) [5]: Not Active; inhibition (INH) [6]: Not Active
29 | 4600 | 2160 | Cn1nnnc1NC(=O)N1CCC2(CC1)CC(c1cccc(C(F)(F)F)c1)CO2 (stereo in doubt; form 1) [listing 2 of 2 here] | activity call (active/not active) (Rattus norvegicus): Active; inhibition [3]: Active; inhibition [4]: Active
30 | 162 | 461 | Cc1noc(NC(=O)N2CCC3(CC2)CC(c2ccc(OC(F)(F)F)cc2)CO3)c1C (racemic) | 
31 | 1530 | 2460 | Cc1nnc(NC(=O)N2CCC3(CC2)CC(c2cccc(OC(F)(F)F)c2)C3)o1 | 
32 | 43.2 | 26.1 | Cc1noc(NC(=O)N2CCC3(CC2)CC(c2ccc(C#N)cc2)CO3)c1C (racemic) | 
33 | 4550 | 3470 | Cc1noc(NC(=O)N2CCC3(CC2)CC(c2ccc(Cl)c(Cl)c2)C3)c1C | 
34 | 2040 | 2670 | Cc1noc(NC(=O)N2CCC3(CC2)CC(c2cccc(Cl)c2)CO3)c1C (racemic) | 
35 | 338 |  | CCc1c(C)noc1NC(=O)N1CCC2(CC1)CC(c1cccc(OC(F)(F)F)c1)C2 | 
36 | 64 | 34.2 | Cc1onc(NC(=O)N2CCC3(CC2)CC(c2cccc(OC(F)(F)F)c2)C3)c1C | 
37 | 481 | 714 | Cc1noc(NC(=O)N2CCC3(CC2)CC(c2ccc(C(F)(F)F)cc2)CO3)c1C (racemic) | 
38 |  | 9460 | Cc1noc(NC(=O)N2CCC3(CC2)CC(c2cccc(Oc4ccc(C(F)(F)F)cn4)c2)C3)c1C | 
39 | 3060 | 3690 | Cc1noc(NC(=O)N2CCC3(CC2)CC(c2cccc(C(F)(F)F)c2)C3)c1C | 
40 | 1800 | 3110 | Cc1noc(NC(=O)N2CCC3(CC2)CC(c2cccc(OC(F)(F)F)c2)CO3)c1C (racemic) | 
41 | 839 | 564 | Cc1noc(NC(=O)N2CCC3(CC2)CC(c2ccccc2OC(F)(F)F)C3)c1C | 
42 | 2870 | 1620 | Cc1cccc(C2CC3(CCN(C(=O)Nc4onc(C)c4C)CC3)C2)c1 | 
43 | 1760 | 585 | COc1ccc(C2CC3(CCN(C(=O)Nc4onc(C)c4C)CC3)C2)cc1 | 
44 | 2430 | 4360 | Cc1noc(NC(=O)N2CCC3(CC2)CC(c2ccc(Cl)c(Cl)c2)CO3)c1C (racemic) | 
